≈ marks a conversion by molar mass, not a printed value.
Experiments:
Staphylococcus aureus [1] = assay: Antibacterial activity against methicillin-resistant Staphylococcus aureus BAA-1707 after 16 to 18 hrs by broth microdilution method; type: functional
Method in brief: (§1)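 CLSI broth microdilution in Lysogeny Broth, eleven two-fold dilutions spanning 0.10–100 µM; ~10^5 cells per well from log-phase culture; DMSO vehicle (top 1% v/v). MIC = lowest concentration preventing growth after 16–18 h at 37 °C, supported by OD600; three independent experiments.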

[2] = tested on: Staphylococcus epidermidis; assay: Antibacterial activity against methicillin-resistant Staphylococcus epidermidis ATCC 35984 after 16 to 18 hrs by broth microdilution method; type: functional
Enterococcus faecium [3] = assay: Induction of biofilm eradication of vancomycin-resistant Enterococcus faecium ATCC 700221 after 24 hrs by calgary biofilm device method; type: functional
Method in brief: (§2)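 Calgary device: biofilms established 24 h at 37 °C from mid-log culture diluted 1,000-fold in TSBG (0.5% glucose), washed, exposed 24 h to 2-fold serial dilutions, then peg lid moved to fresh TSBG for 24 h recovery. MBEC = lowest concentration giving no turbidity; at least three independent experiments.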

Enterococcus faecium [4] = assay: Antibacterial activity against vancomycin-resistant Enterococcus faecium ATCC 700221 after 16 to 18 hrs by broth microdilution method; type: functional; method in brief: as §1
Staphylococcus aureus [5] = assay: Bactericidal activity against methicillin-resistant Staphylococcus aureus BAA-1707 planktonic cells after 24 hrs by calgary biofilm device method; type: organism-based
Method in brief: (§3)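 Biofilms grown 24 h at 37 °C on Calgary device pegs from mid-log culture diluted 1,000-fold in TSB + 0.5% glucose; washed pegs challenged 24 h at 37 °C with 2-fold serial dilutions. Challenge medium subcultured into fresh TSBG overnight; MBC = concentration without visible turbidity; at least three independent experiments.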

Staphylococcus aureus [6] = assay: Induction of biofilm eradication of methicillin-resistant Staphylococcus aureus BAA-1707 after 24 hrs by calgary biofilm device method; type: functional; method in brief: as §2
[7] = Half life in human serum by LC-MS analysis; type: ADME, cell-free
Method in brief: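 Human serum pre-warmed to 37 °C, spiked with prodrug from 10 mM DMSO stock plus internal standard, vortexed, then held 1 to 60 min. At each time point, acetonitrile with 0.5% formic acid was added to precipitate proteins. Released active HP was quantified as its ratio to internal standard against standard curves.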

[8] = tested on: Staphylococcus epidermidis; assay: Bactericidal activity against methicillin-resistant Staphylococcus epidermidis ATCC 35984 planktonic cells after 24 hrs by calgary biofilm device method; type: organism-based; method in brief: as §3
[9] = Hemolytic activity in human RBC at 200 uM after 1 hr relative to control; type: ADME, cell-based, Erythrocyte; conditions: red blood cells (erythrocytes), read-out: Activity
Method in brief: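 Human RBCs drawn fresh into EDTA were washed three times in Tris-buffered saline (0.01 M Tris, 0.155 M NaCl, pH 7.2). 2% hRBC suspension was added to compound from DMSO stock, final 200 µM, for 1 h at 37 °C, then centrifuged and supernatant OD405 read. Scaled between DMSO (0%) and Triton X (100%). Three independent experiments.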

[10] = tested on: Staphylococcus epidermidis; assay: Induction of biofilm eradication of methicillin-resistant Staphylococcus epidermidis ATCC 35984 after 24 hrs by calgary biofilm device method; type: functional; method in brief: as §2
HeLa = assay: Cytotoxicity against human HeLa cells after 24 hrs by LDH release assy; type: cell-based
Method in brief: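 HeLa cells in DMEM with 10% FBS at 37 °C, 5% CO2, dosed at 70-80% confluence with compound diluted in medium at 25, 50 and 100 µM for 24 h. Supernatant mixed with LDH reaction mixture, 30 min at room temperature, stopped, A490 read. Triton X-100 (2% v/v) as maximal-release control, medium only as no-death control, DMSO as vehicle. Three independent experiments.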

Enterococcus faecium [11] = assay: Bactericidal activity against vancomycin-resistant Enterococcus faecium ATCC 700221 planktonic cells after 24 hrs by calgary biofilm device method; type: organism-based; method in brief: as §3
[12] = tested on: Mycobacterium tuberculosis; assay: Antibacterial activity against Mycobacterium tuberculosis H37Ra ATCC 25177 after 7 days; type: functional; conditions: H37Ra ATCC 25177, 168 h
Method in brief: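 M. tuberculosis H37Ra grown two weeks in Middlebrook 7H9, diluted to OD600 0.01; two-fold serial dilutions 0.024–50 µM (streptomycin positive control, 0.16–340 µM); final DMSO 0.5%. Incubated 7 days at 37 °C; MIC = lowest concentration with no growth, OD600 recorded; three independent experiments.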

Staphylococcus aureus [13] = assay: Bactericidal activity against methicillin-resistant Staphylococcus aureus 2 planktonic cells after 24 hrs by calgary biofilm device method; type: organism-based; method in brief: as §3
Staphylococcus aureus [14] = assay: Induction of biofilm eradication of methicillin-resistant Staphylococcus aureus 2 after 24 hrs by calgary biofilm device method; type: functional; method in brief: as §2

Row | SMILES | MIC (Staphylococcus aureus [1]) [µM] | MIC [2] [µM] | MIC (Enterococcus faecium [4]) [µM] | MBC [8] [µM] | hemolysis at 1 h, 200 µM [9] [%] | IC50 (HeLa) [µM] | other results
1 | COCCOCCOCCOCCOC(=O)Oc1c(Br)cc(Br)c2nc3cc(Oc4ccccc4)ccc3nc12 | 0.1 (≈ 0.068 µg/mL) | 0.075 (≈ 0.051 µg/mL) | 0.3 (≈ 0.204 µg/mL) | 9.38 (≈ 6.38 µg/mL) | ≤ 1 |  | MBEC (Enterococcus faecium [3]): 1.17 µM; MBC (Staphylococcus aureus [5]): 18.8 µM (≈ 12.8 µg/mL); MBEC (Staphylococcus aureus [6]): 4.69 µM; half-life [7]: < 1 min
2 | COCCOCCOCC(=O)Oc1c(Br)cc(Br)c2nc3ccccc3nc12 |  |  | 3.13 (≈ 1.61 µg/mL) | 9.38 (≈ 4.82 µg/mL) | 1.2 | > 100 | MBEC [10]: 37.5 µM; MBC (Staphylococcus aureus [5]): 18.8 µM (≈ 9.67 µg/mL); MBC (Enterococcus faecium [11]): 6.25 µM (≈ 3.21 µg/mL); MBEC (Staphylococcus aureus [6]): 75 µM; half-life [7]: < 1 min
3 | Cc1cc(C)c2nc3c(Br)ccc(O)c3nc2c1 | 4.69 (≈ 1.42 µg/mL) |  | 9.38 (≈ 2.84 µg/mL) |  |  | > 100 | MIC [12]: 50 µM (≈ 15.2 µg/mL)
4 | c1ccc(CN(CCN(Cc2ccccn2)Cc2ccccn2)Cc2ccccn2)nc1 | 50 (≈ 21.2 µg/mL) |  |  |  | ≤ 1 |  | MBEC (Enterococcus faecium [3]): >2000 µM; MBC (Staphylococcus aureus [5]): 250 µM (≈ 106 µg/mL); MBC (Enterococcus faecium [11]): 188 µM (≈ 79.8 µg/mL); MBEC (Staphylococcus aureus [6]): >2000 µM
5 | N#CC(C#N)=NNc1cccc(Cl)c1 [CARBONYL CYANIDE M-CHLOROPHENYLHYDRAZONE] |  |  |  | 31.3 (≈ 6.4 µg/mL) |  |  | MBEC [10]: 93.8 µM; MBC (Staphylococcus aureus [13]): 31.3 µM (≈ 6.4 µg/mL); MBEC (Staphylococcus aureus [14]): 1000 µM
6 | COCCOCCOCCOCCOC(=O)Oc1c(Br)cc(Br)c2nc3cc(Cl)ccc3nc12 |  | 0.038 (≈ 0.0237 µg/mL) | 0.1 (≈ 0.0623 µg/mL) | 9.38 (≈ 5.84 µg/mL) | 1.1 | > 100 | MBEC [10]: 18.8 µM; MBC (Staphylococcus aureus [5]): 6.25 µM (≈ 3.89 µg/mL); half-life [7]: < 1 min
7 | CCCCCCCCCC(=O)N[C@@H](Cc1c[nH]c2ccccc12)C(=O)N[C@H](CC(N)=O)C(=O)N[C@@H](CC(=O)O)C(=O)N[C@@H]1C(=O)NCC(=O)N[C@@H](CCCN)C(=O)N[C@@H](CC(=O)O)C(=O)N[C@H](C)C(=O)N[C@@H](CC(=O)O)C(=O)NCC(=O)N[C@H](CO)C(=O)N[C@@H]([C@H](C)CC(=O)O)C(=O)N[C@@H](CC(=O)c2ccccc2N)C(=O)O[C@@H]1C [DAPTOMYCIN] |  |  |  |  |  |  | MBC (Staphylococcus aureus [13]): 62.5 µM (≈ 101 µg/mL); MBC (Staphylococcus aureus [5]): 125 µM (≈ 203 µg/mL)
8 | C[C@H]1c2cccc(O)c2C(=O)C2=C(O)[C@]3(O)C(=O)C(C(N)=O)=C(O)[C@@H](N(C)C)[C@@H]3[C@@H](O)[C@@H]21.O [DOXYCYCLINE] |  |  |  |  |  |  | MBC (Staphylococcus aureus [13]): 2 µM; MBEC (Staphylococcus aureus [14]): 46.9 µM
9 | CCOc1ccc2nc3c(O)c(Br)cc(Br)c3nc2c1 | > 100 | 18.8 (≈ 7.48 µg/mL) | > 100 |  |  |  | 
10 | CCCCCCCCCC(=O)N[C@@H](Cc1c[nH]c2ccccc12)C(=O)N[C@@H](CC(N)=O)C(=O)N[C@@H](CC(=O)O)C(=O)N[C@@H]1C(=O)NCC(=O)N[C@@H](CCCN)C(=O)N[C@@H](CC(=O)O)C(=O)N[C@H](C)C(=O)N[C@@H](CC(=O)O)C(=O)NCC(=O)N[C@H](CO)C(=O)N[C@@H]([C@H](C)CC(=O)O)C(=O)N[C@@H](CC(=O)c2ccccc2N)C(=O)O[C@@H]1C [DAPTOMYCIN] | 3.13 (≈ 5.07 µg/mL) |  |  |  |  |  | MBEC (Staphylococcus aureus [6]): >2000 µM; MBEC (Staphylococcus aureus [14]): >2000 µM
11 | COCCOCCOCCOC(=O)OCOc1c(Br)cc(Br)c2nc3ccccc3nc12 | > 100 | > 100 | > 100 |  | 1.4 |  | half-life [7]: 15.8 min
12 | Cc1ccc2nc3c(O)c(Br)cc(Br)c3nc2c1 |  | 0.3 (≈ 0.11 µg/mL) | 2.35 (≈ 0.865 µg/mL) |  | ≤ 1 | > 100 | MBEC (Enterococcus faecium [3]): 3.13 µM; MIC [12]: 6.25 µM (≈ 2.3 µg/mL); MBC (Enterococcus faecium [11]): 12.5 µM (≈ 4.6 µg/mL)
13 | O=C(OCCSSCCOC(=O)c1ccccc1)OCOc1c(Br)cc(Br)c2nc3ccccc3nc12 | > 100 | > 100 | > 100 |  | 1.3 | > 100 | 
14 | O=C(O)CN(CCN(CC(=O)O)CC(=O)O)CC(=O)O [EDETIC ACID] | 25 (≈ 7.31 µg/mL) |  |  | 1000 (≈ 292 µg/mL) |  |  | MBEC [10]: >2000 µM; MBC (Staphylococcus aureus [13]): 2000 µM (≈ 584 µg/mL); MBC (Staphylococcus aureus [5]): > 2000 µM; MBEC (Staphylococcus aureus [6]): >2000 µM; MBEC (Staphylococcus aureus [14]): >2000 µM
15 | Cc1cc2nc3c(O)c(Br)cc(Br)c3nc2c(C)c1C | 0.59 (≈ 0.234 µg/mL) | 0.1 (≈ 0.0396 µg/mL) |  | 25 (≈ 9.9 µg/mL) | 1.3 | > 100 | MBEC [10]: 25 µM; MBC (Staphylococcus aureus [5]): 150 µM (≈ 59.4 µg/mL); MBEC (Staphylococcus aureus [6]): 75 µM
16 | O=C(OCCOCCOCCOCCO)OCOc1c(Br)cc(Br)c2nc3ccccc3nc12 | > 100 | > 100 | > 100 |  | 2.7 | > 100 | half-life [7]: 7.3 min
17 | CCc1ccc2nc3c(O)ccc(Br)c3nc2c1 |  | 9.38 (≈ 2.84 µg/mL) | 12.5 (≈ 3.79 µg/mL) |  |  | > 100 | MIC [12]: 25 µM (≈ 7.58 µg/mL)
18 | CCOC(=O)c1ccc2nc3c(O)c(Br)cc(Br)c3nc2c1 |  |  | 2.35 (≈ 1 µg/mL) |  |  |  | 
19 | OC[C@H]1O[C@@H](Oc2c(Br)cc(Br)c3nc4ccccc4nc23)[C@H](O)[C@@H](O)[C@@H]1O | > 100 | > 100 | > 100 |  | ≤ 1 |  | half-life [7]: > 260 min
20 | CC(=O)N[C@@H](CS)C(=O)O [ACETYLCYSTEINE] |  |  |  | > 2000 |  |  | MBEC [10]: >2000 µM; MBC (Staphylococcus aureus [13]): > 2000 µM; MBEC (Enterococcus faecium [3]): >2000 µM; MBC (Enterococcus faecium [11]): > 2000 µM; MBEC (Staphylococcus aureus [14]): >2000 µM
21 | CN[C@@H]1[C@H](O[C@H]2[C@H](O[C@H]3[C@H](O)[C@@H](O)[C@H](N=C(N)N)[C@@H](O)[C@@H]3N=C(N)N)O[C@@H](C)[C@]2(O)C=O)O[C@@H](CO)[C@H](O)[C@H]1O [STREPTOMYCIN] |  |  |  |  |  |  | MIC [12]: 1.32 µM (≈ 0.768 µg/mL)
22 | CCCc1cn(Cc2ccc3nc4c(OC(C)=O)c(Br)cc(Br)c4nc3c2)nn1 | 100 (≈ 51.9 µg/mL) |  | > 100 |  |  |  | 
23 | NC(=O)c1cnccn1 [PYRAZINAMIDE] |  |  |  |  |  |  | MBC (Staphylococcus aureus [13]): > 2000 µM; MBEC (Staphylococcus aureus [14]): >2000 µM
24 | CCCc1ccc2nc3c(O)c(Br)cc(Br)c3nc2c1 | 0.1 (≈ 0.0396 µg/mL) | 0.15 (≈ 0.0594 µg/mL) | 3.13 (≈ 1.24 µg/mL) | 25 (≈ 9.9 µg/mL) | 2.1 | > 50 | MBC (Enterococcus faecium [11]): 25 µM (≈ 9.9 µg/mL); MBEC (Staphylococcus aureus [6]): 75 µM
25 | Oc1ccc(Br)c2nc3cc(Cl)ccc3nc12 |  | 18.8 (≈ 5.82 µg/mL) | 25 (≈ 7.74 µg/mL) |  |  | > 100 | MIC [12]: 6.25 µM (≈ 1.93 µg/mL)

— ChEMBL document CHEMBL4229392, “An Efficient Buchwald-Hartwig/Reductive Cyclization for the Scaffold Diversification of Halogenated Phenazines: Potent Antibacterial Targeting, Biofilm Eradication, and Prodrug Exploration” (J Med Chem, 2018)
